What was measured:
Mus musculus = experiment: Antidiabetic activity in KK-Ay mouse assessed as effect on LDL level at 50 mg/kg, po for 24 hrs by ELISA (reference value: 1.11 +/- 0.24 mM); assay type: functional
[1] = Effect on high fat diet-fed KK-Ay mouse model of obesity and diabetes assessed as food intake at 100 mg/kg, po (reference value: 5.67 +/- 0.55 g/day); assay type: ADME, organism-based; conditions: in vivo
In short: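 KK-Ay mice on lipogenic diet, with C57BL/6J mice as normal controls, dosed orally at 50 or 100 mg/kg (test) or 5 mg/kg (RGZ). Food intake (g/day), water intake (mL/day) and body weight recorded before and after treatment; body weight gain calculated. Mean±SD, 8-9 mice per group.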

L6 = experiment: Induction of glycolysis in rat L6 cells assessed as increase in lactate release at 10 to 40 uM measured after 24 hrs; conditions: dose 10-40 µM

## CCCC[C@@H]1[C@H]2CCCN3CCC[C@@H](CN1S(=O)(=O)c1ccc(C(F)(F)F)cc1)[C@@H]23
Mus musculus
  Activity: 1.06 mM
[1]
  Activity: 5.28 g/day
L6
  Activity: Dose-Dependent Effect
